From ChEMBL document CHEMBL1130177, “6 beta-Propynyl-substituted steroids: mechanism-based enzyme-activated irreversible inhibitors of aromatase” (J Med Chem, 1997)

Columns and labels:
[1] = target: T1, Aromatase (Homo sapiens, UniProt P11511); assay: Inhibition of human placental microsome Cytochrome P450 19A1
T1 sequence (P11511 whole entry): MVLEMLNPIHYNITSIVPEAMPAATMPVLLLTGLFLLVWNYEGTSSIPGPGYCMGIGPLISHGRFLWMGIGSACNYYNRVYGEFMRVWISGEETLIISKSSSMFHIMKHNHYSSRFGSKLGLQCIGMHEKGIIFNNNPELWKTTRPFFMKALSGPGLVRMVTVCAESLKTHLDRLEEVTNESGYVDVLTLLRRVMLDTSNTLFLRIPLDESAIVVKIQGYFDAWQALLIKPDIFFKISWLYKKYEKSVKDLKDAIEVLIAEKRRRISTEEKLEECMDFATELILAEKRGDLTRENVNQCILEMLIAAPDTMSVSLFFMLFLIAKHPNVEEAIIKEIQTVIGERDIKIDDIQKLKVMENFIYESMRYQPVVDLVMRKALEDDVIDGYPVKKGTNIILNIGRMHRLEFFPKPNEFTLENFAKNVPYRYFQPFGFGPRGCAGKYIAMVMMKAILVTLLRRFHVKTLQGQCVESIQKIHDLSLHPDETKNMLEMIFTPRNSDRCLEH
Summary of the method: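 Tritiated-water release assay in 0.1 M phosphate pH 7.4. Lyophilized human placental microsomes (0.25 mg) with 0.25 µM [1β-3H]androstenedione, glucose 6-phosphate 5.3 mM, NADP 0.6 mM, G6PDH, 1.0 mM EDTA. Inhibitors from 10^-5 to 10^-8 M, added in ethanol. 15 min at 37 °C; CHCl3 extraction, then the aqueous phase counted by scintillation.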

[2] = target: T1, Aromatase; assay: Binding affinity for human placental microsome Cytochrome P450 19A1 by nonlinear regression analysis; conditions: read-out: Ki app
Summary of the method: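 Human placental microsomes (0.025-0.03 mg protein) in 1.0 mL 0.1 M phosphate buffer pH 7.4, 37 °C in air, 10 min, initial velocity conditions. [1β-3H]androstenedione diluted with unlabelled androstenedione, 0.005-0.25 µM. Inhibitor at 250, 375 and 500 nM, plus no-inhibitor controls and 0-min blanks. 3H2O release counted; Ki derived by regression analysis; duplicate determinations.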

[3] = Compound was tested for inactivation kinetic values; conditions: read-out: Ki app (inact)
Summary of the method: (§1)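 Inhibitor, various concentrations, preincubated at 37 °C with placental microsomes (0.08-0.1 mg/mL) and NADPH (0.1 mM) in 0.1 M phosphate pH 7.4. Aliquots taken over time, diluted 10-fold in cold buffer, then assayed with 0.25 µM [1β-3H]androstenedione plus NADPH-generating system, 30 min at 37 °C. Half-lives plotted against 1/[I] (Kitz-Wilson); Ki(inact) from X-intercept, T1/2 from Y-intercept; duplicate determinations.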

[4] = Selectivity index of Kcat/app Ki(inact)
Summary of the method: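 Lyophilized human placental microsomes (0.08-0.1 mg/mL protein) were preincubated at 37 °C with varied inhibitor concentrations and 0.1 mM NADPH in 0.1 M phosphate buffer, pH 7.4. Timed aliquots were diluted 10-fold in cold buffer. Residual activity was read as 3H2O release from 0.25 µM [1β-3H]androstenedione with an NADPH-generating system (30 min, 37 °C). Half-life versus 1/[I] (Kitz-Wilson) gave Ki(inact) and kcat. Duplicates.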

[5] = The T1/2 value was obtained from the time point at which each half-time reached 50% of its value at zero time; type: ADME; summary of the method: as §1
[6] = The T1/2 values were obtained from the time point at which each half-time reached 50% of its value at zero time; type: ADME; summary of the method: as §1

| SMILES | IC50 [1] | Ki [2] | KI (inactivation) [3] | Selectivity index [4] | T1/2 [5] | T1/2 [6] |
| --- | --- | --- | --- | --- | --- | --- |
| C#CC[C@H]1CC2C(CCC3(C)C(=O)CCC23)C2CCC(=O)C=C21 (some centres undefined) | 187 nM | 65.8 nM | – | – | – | – |
| C#CC[C@@H]1CC2C3CCC(=O)C3(C)CCC2C2(C)CCC(=O)C=C12 (some centres undefined) | 31 nM | 10 nM | 72.4 nM | 21 | 7.6 min | – |
| C#CC[C@@H]1CC2C(CCC3(C)C(=O)CCC23)C2CCC(=O)C=C21 (some centres undefined) | 275 nM | 47.6 nM | 19.8 nM | 65 | 8.9 min | – |
| C#CC[C@]12CCC(=O)C=C1CC[C@@H]1[C@@H]2CC[C@]2(C)C(=O)CC[C@@H]12 [PLOMESTANE] | 56.2 nM | 15.2 nM | 59.5 nM | 24 | – | 8.9 min |
| C#CC[C@H]1CC2C3CCC(=O)C3(C)CCC2C2(C)CCC(=O)C=C12 (some centres undefined) | 176 nM | 37 nM | – | – | – | – |
